Tests used:
HeLa cells = assay: In vitro cytotoxicity MTS assay with HeLa cells; assay type: cell-based, human; conditions: HeLa cell line, 48 h incubation, mean ± SD (n = 3)
Summary of the method: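 HeLa cells were grown in EMEM with 10% FBS, nonessential amino acids and sodium pyruvate at 37 °C in 5% CO2. They were seeded at 40000 cells/well and left 24 h, then exposed 48 h to freshly prepared medium holding test compound over 0–100 or 0–1000 µM. MTS was added for 3 h and absorbance read at 490 nm. IC50 was obtained by curve fitting; runs were in triplicate.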

[1] = In vitro stability of FGC-Pt in mouse plasma; assay type: in vitro ADME; conditions: 37 °C
Summary of the method: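 Test compound (2.4 mg) was mixed with purchased mouse plasma (160 µL) and held at 37 °C for 0, 2, 4 and 6 h. Each mixture was diluted with saline, filtered and analysed by HPLC on a Sugar-D column with a water/methanol linear gradient at 0.5 mL/min, with UV detection at 220 nm. Results are mean ± SD, n = 3.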

A549 cell-bearing mice [2] = assay: In vivo biodistribution; design: species or system mouse; conditions: 4 mg of Pt/kg tail vein; for ratio of platinum concentration tumor/blood / ratio of platinum concentration tumor/bone / ratio of platinum concentration tumor/kidney / ratio of platinum concentration tumor/liver / ratio of platinum concentration tumor/muscle: A549 cell-bearing mice; for platinum accumulation in tumors: ICP-MS, mean ± SD (n = 4)
Summary of the method: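 Male BALB/c nu/nu mice (5 weeks old, quarantined 1 week) received 1 × 10^7 A549 cells s.c. into the right shoulder. At 50 mm3 tumour volume, mice got 4 mg Pt/kg by tail vein in freshly prepared saline (n = 4/group). At 24 and 48 h, Pt in tumour, muscle, bone, blood, liver and kidney was measured by ICP-MS after acid digestion. Values are ng Pt/g tissue and tumour/organ concentration ratios.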

A549 cell-bearing mice [3] = assay: In vivo assessment of antitumor effect and toxicity in A549 cell-bearing mice; design: species or system mouse; conditions: 2.7 mg of Pt/kg i.v. on days 1, 8, 15, 22; n = 6

Substance: cis-Dichloro [(2-Fluoro-α-D-glucopylanosidyl)propane-1,3-diamine] Platinum [FGC-Pt]
- IC50 (HeLa cells): 447 ± 99 µM
- half-life in mouse plasma [1]: approximately 2 h
- ratio of platinum concentration tumor/blood (A549 cell-bearing mice [2]; 24 h post-injection): 11.07
- ratio of platinum concentration tumor/bone (A549 cell-bearing mice [2]; 24 h post-injection): 2.93
- ratio of platinum concentration tumor/kidney (A549 cell-bearing mice [2]; 24 h post-injection): 0.29
- ratio of platinum concentration tumor/liver (A549 cell-bearing mice [2]; 24 h post-injection): 0.50
- ratio of platinum concentration tumor/muscle (A549 cell-bearing mice [2]; 24 h post-injection): 3.64
- platinum accumulation in tumors (A549 cell-bearing mice [2]; 24 h post-injection): 1058 ± 220 Pt ng/g tissue
- ratio of platinum concentration tumor/blood (A549 cell-bearing mice [2]; 48 h post-injection): 14.37
- ratio of platinum concentration tumor/bone (A549 cell-bearing mice [2]; 48 h post-injection): 3.03
- ratio of platinum concentration tumor/kidney (A549 cell-bearing mice [2]; 48 h post-injection): 0.42
- ratio of platinum concentration tumor/liver (A549 cell-bearing mice [2]; 48 h post-injection): 0.59
- ratio of platinum concentration tumor/muscle (A549 cell-bearing mice [2]; 48 h post-injection): 4.09
- platinum accumulation in tumors (A549 cell-bearing mice [2]; 48 h post-injection): 1055 ± 278 Pt ng/g tissue
- toxic side effects (body weight, loss of appetite, injection site) (A549 cell-bearing mice [3]): reduces toxicity compared to that of cisplatin

— article PMC10785272 (ACS Omega, 2023)
